The source of these data is ChEMBL document CHEMBL1139934, “Synthesis and biological activity of imidazopyridine anticoccidial agents: part I” (Eur J Med Chem, 2007).

For assay [1], the target named is cGMP-dependent protein kinase (Eimeria tenella, UniProt Q8MMZ8). Briefly: Inhibition of Eimeria tenella cGMP-dependent protein kinase by Ten_K assay. The essentials: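 Ten_K (Tenella Kinase) assay measuring inhibition of E. tenella PKG enzyme activity. Result expressed as the concentration giving 50% inhibition (IC50, nM). Where a compound was tested more than once, all values are reported.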

Assay [2] relates to Eimeria tenella. As to the kind of experiment: Anticococcidal activity against Eimeria tenella in Chick assessed as reduction in oocyte at 50 ppm relative to control. The class given is functional. Also noted: scale not given: the % may be the effect or the level left. In a few lines: (§1)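 Expanded Mini-Assay Coccidiosis (ExMAC) in chickens infected with E. tenella, E. acervulina, E. mitis and E. maxima. Compound given in the feed at the stated ppm. Efficacy for each species is scored 0 to 4 from the percent oocyst reduction relative to an untreated control. Where a compound was tested more than once, all values are reported.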

The test system of assay [3] is Eimeria acervulina. As to the kind of experiment: Anticococcidal activity against Eimeria acervulina in Chick assessed as reduction in oocyte at 50 ppm relative to control. The class given is functional. Also noted: scale not given: the % may be the effect or the level left. In a few lines: as §1
Assay [4] concerns Eimeria mitis. Briefly: Anticococcidal activity against Eimeria mitis in Chick assessed as reduction in oocyte at 50 ppm relative to control. Details: scale not given: the % may be the effect or the level left. The class given is functional. In a few lines:
as §1

For assay [5], the system named is Eimeria maxima. As to the kind of experiment: Anticococcidal activity against Eimeria maxima in Chick assessed as reduction in oocyte at 50 ppm relative to control. It counts as functional. Details: scale not given: the % may be the effect or the level left. In a few lines:
as §1

The subject of assay [6] is Eimeria acervulina. As to the kind of experiment: Anticococcidal activity against Eimeria acervulina in Chick assessed as reduction in oocyte at 25 ppm relative to control. The class given is functional. Details: scale not given: the % may be the effect or the level left. In a few lines:
as §1

For assay [7], the system named is Eimeria acervulina. As to the kind of experiment: Anticococcidal activity against Eimeria acervulina in Chick assessed as reduction in oocyte at 12.5 ppm relative to control. It counts as functional. Also noted: scale not given: the % may be the effect or the level left. In a few lines:
as §1

Assay [8] concerns Eimeria maxima. Briefly: Anticococcidal activity against Eimeria maxima in Chick assessed as reduction in oocyte at 12.5 ppm relative to control. The class given is functional. Also noted: scale not given: the % may be the effect or the level left. The essentials: as §1
For assay [9], the system named is Eimeria mitis. As to the kind of experiment: Anticococcidal activity against Eimeria mitis in Chick assessed as reduction in oocyte at 25 ppm relative to control. The class given is functional. Details: scale not given: the % may be the effect or the level left. In a few lines: as §1
Assay [10] relates to Eimeria tenella. As to the kind of experiment: Anticococcidal activity against Eimeria tenella in Chick assessed as reduction in oocyte at 25 ppm relative to control. The class given is functional. Details: scale not given: the % may be the effect or the level left. The essentials: as §1
The test system of assay [11] is Eimeria mitis. Briefly: Anticococcidal activity against Eimeria mitis in Chick assessed as reduction in oocyte at 3.13 ppm relative to control. Also noted: scale not given: the % may be the effect or the level left. The class given is functional. In a few lines: as §1
Assay [12] relates to Eimeria acervulina. Briefly: Anticococcidal activity against Eimeria acervulina in Chick assessed as reduction in oocyte at 6.25 ppm relative to control. It counts as functional. Also noted: scale not given: the % may be the effect or the level left. In a few lines: as §1
For assay [13], the system named is Eimeria tenella. As to the kind of experiment: Anticococcidal activity against Eimeria tenella in Chick assessed as reduction in oocyte at 12.5 ppm relative to control. The class given is functional. Details: scale not given: the % may be the effect or the level left. In a few lines:
as §1

The test system of assay [14] is Eimeria tenella. Briefly: Anticococcidal activity against Eimeria tenella in Chick assessed as reduction in oocyte at 6.25 ppm relative to control. The class given is functional. Details: scale not given: the % may be the effect or the level left. In a few lines:
as §1

The subject of assay [15] is Eimeria maxima. As to the kind of experiment: Anticococcidal activity against Eimeria maxima in Chick assessed as reduction in oocyte at 25 ppm relative to control. It counts as functional. Also noted: scale not given: the % may be the effect or the level left. In a few lines:
as §1

Assay [16] relates to Eimeria maxima. As to the kind of experiment: Anticococcidal activity against Eimeria maxima in Chick assessed as reduction in oocyte at 6.25 ppm relative to control. Details: scale not given: the % may be the effect or the level left. It counts as functional. The essentials: as §1
Assay [17] concerns Eimeria tenella. As to the kind of experiment: Anticococcidal activity against Eimeria tenella in Chick assessed as reduction in oocyte at 3.13 ppm relative to control. The class given is functional. Details: scale not given: the % may be the effect or the level left. The essentials:
as §1

For assay [18], the system named is Eimeria mitis. Briefly: Anticococcidal activity against Eimeria mitis in Chick assessed as reduction in oocyte at 6.25 ppm relative to control. It counts as functional. Details: scale not given: the % may be the effect or the level left. In a few lines: as §1
Assay [19] has as its system Eimeria acervulina. As to the kind of experiment: Anticococcidal activity against Eimeria acervulina in Chick assessed as reduction in oocyte at 3.13 ppm relative to control. The class given is functional. Details: scale not given: the % may be the effect or the level left. In a few lines:
as §1

Assay [20] concerns Eimeria mitis. As to the kind of experiment: Anticococcidal activity against Eimeria mitis in Chick assessed as reduction in oocyte at 12.5 ppm relative to control. It counts as functional. Details: scale not given: the % may be the effect or the level left. In a few lines:
as §1

Assay [21] relates to Eimeria maxima. Briefly: Anticococcidal activity against Eimeria maxima in Chick assessed as reduction in oocyte at 3.13 ppm relative to control. Details: scale not given: the % may be the effect or the level left. The class given is functional. In a few lines: as §1
Assay [22] concerns Eimeria mitis. Briefly: Anticococcidal activity against Eimeria mitis in Chick assessed as reduction in oocyte at 1.25 ppm relative to control. Details: scale not given: the % may be the effect or the level left. It counts as functional. The essentials: as §1
In assay [23] the test system is Eimeria tenella. Briefly: Anticococcidal activity against Eimeria tenella in Chick assessed as reduction in oocyte at 1.25 ppm relative to control. The class given is functional. Also noted: scale not given: the % may be the effect or the level left. The essentials:
as §1

For assay [24], the system named is Eimeria maxima. Briefly: Anticococcidal activity against Eimeria maxima in Chick assessed as reduction in oocyte at 1.25 ppm relative to control. The class given is functional. Details: scale not given: the % may be the effect or the level left. The essentials: as §1
Assay [25] concerns Eimeria acervulina. As to the kind of experiment: Anticococcidal activity against Eimeria acervulina in Chick assessed as reduction in oocyte at 1.25 ppm relative to control. The class given is functional. Details: scale not given: the % may be the effect or the level left. In a few lines: as §1
The target of assay [26] is cGMP-dependent protein kinase (Eimeria tenella) (UniProt Q8MMZ8). Briefly: Inhibition of Eimeria tenella cGMP-dependent protein kinase at 100 nM by Ten_K assay.

Each structure is given as a SMILES string.

Chain of cGMP-dependent protein kinase (Q8MMZ8 whole entry): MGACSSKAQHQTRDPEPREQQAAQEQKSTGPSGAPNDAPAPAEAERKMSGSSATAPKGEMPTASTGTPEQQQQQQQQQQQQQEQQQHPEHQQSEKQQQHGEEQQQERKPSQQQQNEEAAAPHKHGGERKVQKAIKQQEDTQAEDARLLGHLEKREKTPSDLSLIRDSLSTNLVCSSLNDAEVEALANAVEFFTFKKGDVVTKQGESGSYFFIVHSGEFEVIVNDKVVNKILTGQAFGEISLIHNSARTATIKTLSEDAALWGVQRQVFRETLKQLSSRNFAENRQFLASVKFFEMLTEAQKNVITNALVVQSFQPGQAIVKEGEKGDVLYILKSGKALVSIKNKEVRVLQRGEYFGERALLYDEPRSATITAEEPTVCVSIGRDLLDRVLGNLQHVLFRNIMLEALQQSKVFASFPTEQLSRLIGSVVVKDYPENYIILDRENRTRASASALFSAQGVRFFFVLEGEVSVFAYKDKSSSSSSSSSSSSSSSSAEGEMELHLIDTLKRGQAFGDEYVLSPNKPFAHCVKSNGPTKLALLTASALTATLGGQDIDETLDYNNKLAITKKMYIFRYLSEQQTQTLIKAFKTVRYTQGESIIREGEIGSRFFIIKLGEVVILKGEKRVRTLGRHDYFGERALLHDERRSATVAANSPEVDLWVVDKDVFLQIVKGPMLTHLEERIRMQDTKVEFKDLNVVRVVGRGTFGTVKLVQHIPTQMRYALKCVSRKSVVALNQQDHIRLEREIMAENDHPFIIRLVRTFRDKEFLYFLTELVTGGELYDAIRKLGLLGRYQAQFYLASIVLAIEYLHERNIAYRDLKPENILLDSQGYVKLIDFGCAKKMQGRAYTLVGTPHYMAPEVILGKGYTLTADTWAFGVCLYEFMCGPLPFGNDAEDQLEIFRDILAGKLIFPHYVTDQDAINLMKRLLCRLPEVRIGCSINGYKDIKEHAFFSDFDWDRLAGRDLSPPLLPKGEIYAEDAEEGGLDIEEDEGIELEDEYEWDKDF
Chain of cGMP-dependent protein kinase (Eimeria tenella) (Q8MMZ8 2-1003 limits assumed): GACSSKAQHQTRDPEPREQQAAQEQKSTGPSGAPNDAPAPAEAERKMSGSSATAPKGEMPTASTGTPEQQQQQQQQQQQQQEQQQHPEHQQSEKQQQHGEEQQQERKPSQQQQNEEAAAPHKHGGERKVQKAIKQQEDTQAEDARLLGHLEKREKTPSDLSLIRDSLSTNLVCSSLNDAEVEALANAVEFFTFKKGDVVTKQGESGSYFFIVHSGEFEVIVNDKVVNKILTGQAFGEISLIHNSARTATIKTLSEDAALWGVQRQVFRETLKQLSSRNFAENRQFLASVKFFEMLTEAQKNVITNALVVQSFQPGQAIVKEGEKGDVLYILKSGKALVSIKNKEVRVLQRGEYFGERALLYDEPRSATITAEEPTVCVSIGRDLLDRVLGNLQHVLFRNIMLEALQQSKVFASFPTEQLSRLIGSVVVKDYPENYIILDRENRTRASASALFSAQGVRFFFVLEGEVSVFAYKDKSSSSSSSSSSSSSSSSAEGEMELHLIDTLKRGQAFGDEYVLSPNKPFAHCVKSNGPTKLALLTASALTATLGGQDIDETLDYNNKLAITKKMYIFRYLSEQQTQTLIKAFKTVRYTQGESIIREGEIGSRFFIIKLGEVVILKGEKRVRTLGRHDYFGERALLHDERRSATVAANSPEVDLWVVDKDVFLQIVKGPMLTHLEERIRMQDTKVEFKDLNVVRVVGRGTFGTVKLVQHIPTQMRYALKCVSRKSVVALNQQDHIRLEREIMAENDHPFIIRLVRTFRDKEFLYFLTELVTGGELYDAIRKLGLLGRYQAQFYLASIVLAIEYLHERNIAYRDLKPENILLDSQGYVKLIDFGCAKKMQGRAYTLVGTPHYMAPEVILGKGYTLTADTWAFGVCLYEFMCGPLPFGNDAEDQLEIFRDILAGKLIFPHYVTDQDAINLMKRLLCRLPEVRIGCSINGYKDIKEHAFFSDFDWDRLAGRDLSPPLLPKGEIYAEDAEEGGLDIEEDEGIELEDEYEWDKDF

Molecule `CCCCNc1nccc(-c2c(-c3ccc(F)cc3)nc3cc(CN(C)C)ccn23)n1` displayed an IC50 in assay [1] of 2.14 nM. Also, the Activity with Eimeria tenella [2], in the assay on Eimeria acervulina [3], in the assay on Eimeria mitis [4] and with Eimeria maxima [5] was <50% each time.
On to `CN(C)Cc1ccn2c(-c3ccnc(N)n3)c(-c3c(F)cc(F)cc3F)nc2c1`, for which the Activity is given as 80% in the assay on Eimeria acervulina [6]; 80% in the assay with Eimeria acervulina [7]; 80% in the assay on Eimeria maxima [8]; <50% with Eimeria mitis [9]; 80% with Eimeria tenella [10]; 50% with Eimeria mitis [11]. The Activity in the assay on Eimeria acervulina [12] is listed as 50%; in the assay on Eimeria tenella [13] it was 80%; with Eimeria tenella [14], <50%; with Eimeria maxima [15], 100%; in the assay with Eimeria maxima [16], 50%; in the assay on Eimeria tenella [17], 50%. Further, the Activity in the assay with Eimeria mitis [18] is on record as 50%; in the assay on Eimeria acervulina [19], <50%; in the assay with Eimeria mitis [20], <50%; in the assay with Eimeria maxima [21], 80%. In addition, the IC50 in [1] worked out at 0.52 nM.
In the case of `CN(C)Cc1ccn2c(-c3nc(N)ncc3F)c(-c3ccc(F)cc3)nc2c1`, the Activity was 100% in the assay on Eimeria acervulina [6]; 50% with Eimeria mitis [9]; 80% in the assay with Eimeria tenella [10]; 50% in the assay on Eimeria acervulina [12]; 80% with Eimeria tenella [14]; <50% in the assay on Eimeria mitis [22]. Also, the Activity with Eimeria maxima [15] is reported as 100%; in the assay on Eimeria maxima [16] it was <50%; in the assay on Eimeria tenella [23], 80%; in the assay with Eimeria mitis [18], <50%; with Eimeria maxima [24], <50%; in the assay on Eimeria acervulina [25], 100%. In [1], this molecule displayed an IC50 of 0.23 nM.
For `COCCNc1nccc(-c2c(-c3ccc(F)cc3)nc3cc(CN(C)C)ccn23)n1`, the Activity with Eimeria acervulina [6] is 80%; with Eimeria acervulina [7] it was 80%; in the assay with Eimeria maxima [8], 80%; in the assay on Eimeria mitis [9], <50%; in the assay on Eimeria tenella [10] it was 80%; in the assay with Eimeria acervulina [12], <50%. The Activity with Eimeria tenella [13] is on record as 80%; in the assay on Eimeria tenella [14] it was <50%; in the assay with Eimeria maxima [15] it was 80%; with Eimeria maxima [16], 50%; in the assay with Eimeria mitis [18], <50%; with Eimeria mitis [20], <50%. This molecule also came in with an IC50 in [1] of 0.25 nM.
As for `CN(C)Cc1ccn2c(-c3ccnc(N)n3)c(-c3ccc(F)cc3)nc2c1`, the Activity with Eimeria acervulina [6] is given as 80%; in the assay with Eimeria acervulina [7], <50%; in the assay on Eimeria maxima [8], 80%; in the assay on Eimeria mitis [9], 80%; with Eimeria tenella [10], 80%; in the assay with Eimeria acervulina [12], <50%. In addition, the Activity with Eimeria tenella [13] is 80%; in the assay on Eimeria tenella [14] it was <50%; with Eimeria maxima [15], 80%; in the assay on Eimeria maxima [16], 80%; in the assay on Eimeria mitis [18], <50%; with Eimeria mitis [20], 80%. In assay [1], this molecule returned an IC50 of 0.23 nM.
Turning to `CN(C)Cc1ccn2c(-c3ccnc(NS(=O)(=O)Cc4ccccc4)n3)c(-c3ccc(F)cc3)nc2c1`, the Activity in the assay on Eimeria acervulina [6], with Eimeria mitis [9], with Eimeria tenella [10] and in the assay on Eimeria maxima [15] was <50% each time. The molecule also displayed an inhibition in assay [26] of 40%.
For `CN(C)Cc1ccn2c(-c3ccnc(NCCO)n3)c(-c3ccc(F)cc3)nc2c1`, the Activity with Eimeria acervulina [6] is on record as 80%; with Eimeria acervulina [7], <50%; in the assay with Eimeria maxima [8], 80%; in the assay on Eimeria mitis [9] it was 80%; in the assay on Eimeria tenella [10], 80%; in the assay on Eimeria acervulina [12], <50%. The Activity in the assay with Eimeria tenella [13] was 50%; with Eimeria tenella [14], <50%; in the assay with Eimeria maxima [15] it was 80%; in the assay on Eimeria maxima [16], 50%; in the assay with Eimeria mitis [18] it was <50%; with Eimeria mitis [20] it was <50%. Besides, the IC50 in [1] is 0.3 nM.
On to `Cc1cnc(N)nc1-c1c(-c2ccc(F)cc2)nc2cc(CN(C)C)ccn12`, for which the Activity is recorded as 80% in the assay with Eimeria acervulina [6]; <50% with Eimeria acervulina [7]; 80% in the assay on Eimeria maxima [8]; 80% with Eimeria mitis [9]; 80% in the assay on Eimeria tenella [10]; <50% with Eimeria acervulina [12]. In addition, the Activity is reported as 80% in the assay on Eimeria tenella [13]; <50% with Eimeria tenella [14]; 80% in the assay on Eimeria maxima [15]; 80% in the assay with Eimeria maxima [16]; <50% with Eimeria mitis [18]; 80% with Eimeria mitis [20]. The midpoint of inhibition in [1], the IC50, lay at 0.23 nM.
